Screening results: PubChem, several laboratories
NF-kB neuron act – activators of NF-kB expression in neurons, primary screen, cell-based, HTS | actives 1.6% (n = 190,000) | fold change at 12.5 µM | AID 1239, 2008 | human neuronal cells, NF-kB reporter expression; active compounds read high; in the data active means fold change above about 3.3
FLuc act counter – FLuc activators, initial screening, artefact control for FLuc-dependent activation tests, biochemical, ATPlite luminescence; Luciferin 4-monooxygenase (Photinus pyralis), P08659; ATPlite luciferase biochemical, 10 min; 0 = ATP-free wells, 1 = DMSO control; activation factor at 10 µM; 200,000 tested, under 10 active; AID 1027, 2008;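 active means luciferase activation factor, scaled between plate controls, of at least 2 with compound at 10 µM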
Target sequence (P08659 whole entry, looked up): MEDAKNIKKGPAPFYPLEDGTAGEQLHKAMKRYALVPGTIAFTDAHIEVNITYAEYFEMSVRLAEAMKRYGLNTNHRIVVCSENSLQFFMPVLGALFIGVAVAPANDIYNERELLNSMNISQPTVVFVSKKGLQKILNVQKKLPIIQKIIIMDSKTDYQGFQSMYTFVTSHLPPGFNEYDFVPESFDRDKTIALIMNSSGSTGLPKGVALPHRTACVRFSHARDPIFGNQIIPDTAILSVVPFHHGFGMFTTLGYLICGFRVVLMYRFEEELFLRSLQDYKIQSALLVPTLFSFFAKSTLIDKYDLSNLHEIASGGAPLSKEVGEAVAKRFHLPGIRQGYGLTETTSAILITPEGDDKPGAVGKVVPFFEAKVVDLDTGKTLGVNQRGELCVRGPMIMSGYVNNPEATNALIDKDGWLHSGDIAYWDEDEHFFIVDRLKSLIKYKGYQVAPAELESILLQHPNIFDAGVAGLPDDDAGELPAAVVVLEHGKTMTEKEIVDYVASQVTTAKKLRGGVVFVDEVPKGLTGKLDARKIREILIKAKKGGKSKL
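System: Luciferase/luciferin detection reagent, cell-free biochemical luciferase assay | Medium: PBS buffer for ATP | Dosing: Test compounds dosed from 2 mM stocks in 100% DMSO | Timing: 10 min at ambient temperature | Signal: Luminescence measurement of luciferase light output | Evaluation: Luciferase activation, seen as luminescence increase over controls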
C8 TRAIL sens – viability loss with TRAIL in NB7+C8 cells, primary screen, TRAIL sensitizer project, cell-based, ATPlite luminescence. inhibition (viability loss, TRAIL sensitization), % at 10 µM. actives 1% (n = 360,000). AID 624354, 2012;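 active means compounds causing at least 50% loss of cell viability in the single-dose screen, relative to plate controls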
PPC-1+TRAIL kill – compounds killing PPC-1 cancer cells with TRAIL present, primary screen, TRAIL potentiator project, ATPLite luminescence, uHTS | actives 0.41% (n = 220,000) | cell killing (% activity), % at 4 µM or 5 µM | PPC-1 cells + TRAIL, ATPLite viability luminescence;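 active means cell killing above 50% in the first pass at 4 µM, then a duplicate retest at 5 µM averaging 50% or more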
APP 5'UTR act – activators of APP 5'UTR luciferase reporter, primary screen, SH-SY5Y cells | AID 1276, 2008 | activation, % at 2 µM | SH-SY5Y APP 5'UTR luciferase reporter, luminescence; zero percent = DMSO vehicle wells | actives 1% (n = 190,000);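 active means activation above a set limit, based on mean plus 3 SD of controls, cut at about 140% in these data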
FLuc inhib CS – firefly luciferase enzyme inhibitors, primary screen, artefact control for luciferase-based inhibitor screens, biochemical, luminescence, ATPLite; Luciferin 4-monooxygenase (Photinus pyralis), P08659; 10 min; inhibition, % at 10 µM; actives 1.5% (n = 200,000); AID 1006, 2008;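 active means inhibition above about 50% when tested at 10 µM, limit read from the data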
A number is an active result. An excerpt weighted towards active compounds, which were near 2.2% of everything screened.

COC(=O)c1cc(N=Nc2c(C)[nH]c3ccccc23)cc(C(=O)OC)c1 was read as C8 TRAIL sens inactive and PPC-1+TRAIL kill inactive.
For CC1CCN(c2ncnc3c2cnn3-c2ccccc2)CC1 the results were NF-kB neuron act 4.5, FLuc act counter inactive, C8 TRAIL sens inactive, PPC-1+TRAIL kill inactive and FLuc inhib CS inactive.
Screening Cc1cc(C)cc(Nc2ncc3c(n2)CCCC3=O)c1 returned NF-kB neuron act inactive, FLuc act counter inactive, C8 TRAIL sens inactive, PPC-1+TRAIL kill inactive, APP 5'UTR act 163 and FLuc inhib CS inactive.
For Cc1ccc(C(=O)NCCc2nnc3ccc(SCC(=O)Nc4nnc(C)s4)nn23)cc1 the results were C8 TRAIL sens inactive.
For Cc1ccn2c(c1)nc(=S)n2C(=O)c1ccccc1 the results were NF-kB neuron act inactive, FLuc act counter inactive, C8 TRAIL sens 89, PPC-1+TRAIL kill 82, APP 5'UTR act 189 and FLuc inhib CS 96.
Screening Cc1cc2ncc(-c3ncc(C(F)(F)F)cc3Cl)cn2n1 returned NF-kB neuron act inactive, FLuc act counter inactive, C8 TRAIL sens 58, PPC-1+TRAIL kill inactive, APP 5'UTR act 138 and FLuc inhib CS 73.
Screening Cc1ccc(/C=N/c2sc3c(c2C#N)CCC3)s1 returned NF-kB neuron act inactive, FLuc act counter inactive, C8 TRAIL sens inactive, PPC-1+TRAIL kill inactive, APP 5'UTR act inactive and FLuc inhib CS 71.5.
For N/C(=N\OC(=O)c1cccc(F)c1)c1ccccn1 the results were C8 TRAIL sens 56.
`O=C(O)c1cc(-c2c[nH]c3ccccc23)nc2cc3ccccc3cc12` gave C8 TRAIL sens 51.7 and PPC-1+TRAIL kill inactive.
`Cn1cc([C@]2(O)C(=O)Nc3ccc(OC(F)(F)F)cc32)c2ccccc21` gave C8 TRAIL sens inactive.
For CN(CCO)c1cccc2c1S(=O)(=O)N[C@@H](Cc1ccccc1)CO2 the results were C8 TRAIL sens inactive.
`CCOC(=O)c1sc(NC(=O)c2ccccc2)cc1C` gave NF-kB neuron act 6.7, FLuc act counter inactive, C8 TRAIL sens 50, PPC-1+TRAIL kill inactive, APP 5'UTR act inactive and FLuc inhib CS 69.
O=C(CCC(=O)c1cccs1)c1cccs1 was read as NF-kB neuron act 5.2, FLuc act counter inactive, C8 TRAIL sens inactive, PPC-1+TRAIL kill inactive, APP 5'UTR act inactive and FLuc inhib CS inactive.
`C#CCSc1nnc(-c2sc(-c3ccccc3)nc2C)n1C` gave NF-kB neuron act inactive, FLuc act counter inactive, C8 TRAIL sens 80, PPC-1+TRAIL kill inactive, APP 5'UTR act inactive and FLuc inhib CS inactive.
Screening Cc1ccc(Nc2nc(N)nc(CSc3nccn3C)n2)cc1 returned NF-kB neuron act 3.8, FLuc act counter inactive, C8 TRAIL sens inactive, PPC-1+TRAIL kill inactive, APP 5'UTR act 140 and FLuc inhib CS inactive.
Screening Clc1cccc(CNc2ccn3nc(-c4cccc(Cl)c4)cc3n2)c1 returned C8 TRAIL sens inactive.
`O=C(O)c1ccccc1-c1ccccc1C(=O)Nc1ccc2c(c1)CCC2` gave C8 TRAIL sens inactive.
CN1CCN(C(=O)C2=NOC3(C2)C(=O)Nc2ccccc23)CC1 (stereo not given) was read as C8 TRAIL sens 52.
`COc1ccc(-c2cc3nc(C)cc(N4CCN(C(=O)c5cccnc5)CC4)n3n2)cc1` gave C8 TRAIL sens inactive.
Screening CN(Cc1cnc2nc(N)nc(N)c2n1)c1ccc(C(=O)NC(CCC(=O)O)C(=O)O)cc1C(F)(F)F (stereo not given) returned C8 TRAIL sens 82.
For Cc1cccc(/N=C/c2c(O)[nH]c3ccccc23)n1 the results were NF-kB neuron act 3.43, FLuc act counter inactive, C8 TRAIL sens inactive, PPC-1+TRAIL kill inactive, APP 5'UTR act inactive and FLuc inhib CS inactive.
CC(=O)c1cccc(NC(=O)CSc2ccc(-c3ccco3)nn2)c1 was read as C8 TRAIL sens inactive.
Screening Cc1cc(/C=C2/NC(=S)NC2=O)c(C)n1-c1cccnc1 returned NF-kB neuron act inactive, FLuc act counter inactive, C8 TRAIL sens inactive, PPC-1+TRAIL kill inactive, APP 5'UTR act inactive and FLuc inhib CS 71.
For COc1ccc2nc3cc(Cl)ccc3c(Nc3cc(CN4CCCC4)c(O)c(CN4CCCC4)c3)c2n1 the results were C8 TRAIL sens 79.1.
Screening O=C1c2cccc3cccc(c23)C(=O)N1OS(=O)(=O)c1ccccc1 returned NF-kB neuron act inactive, FLuc act counter inactive, C8 TRAIL sens inactive, PPC-1+TRAIL kill inactive, APP 5'UTR act inactive and FLuc inhib CS 59.
`Cc1ccc(/C=C2/Sc3ccc(C(=O)NCCN4CCOCC4)cc3NC2=O)cc1` gave C8 TRAIL sens inactive.
COc1c(C)oc2cc(O)ccc2c1=O was read as NF-kB neuron act inactive, FLuc act counter inactive, C8 TRAIL sens inactive, PPC-1+TRAIL kill inactive, APP 5'UTR act inactive and FLuc inhib CS inactive.
Screening O=C(Nc1ccc2c(c1)CCC2)c1ccc(Br)o1 returned NF-kB neuron act inactive, FLuc act counter inactive, C8 TRAIL sens inactive, PPC-1+TRAIL kill inactive, APP 5'UTR act inactive and FLuc inhib CS inactive.
`Cc1ccc(S(=O)(=O)NCc2cn3c(C)csc3n2)cc1` gave NF-kB neuron act inactive, FLuc act counter inactive, C8 TRAIL sens inactive, PPC-1+TRAIL kill inactive, APP 5'UTR act inactive and FLuc inhib CS inactive.
Cc1ccc(NC(=O)COc2ccccc2C=O)cc1Cl was read as NF-kB neuron act 6.84, FLuc act counter inactive, C8 TRAIL sens inactive, PPC-1+TRAIL kill inactive, APP 5'UTR act 153.5 and FLuc inhib CS inactive.
Screening CCCCn1nnnc1C(c1cc2ccccc2o1)N1CCN(c2cc(C)nc3ccccc23)CC1 (stereo not given) returned C8 TRAIL sens inactive.
CCCN1CCC(C(=O)NC(c2ccc(Cl)cc2)c2ccsc2)CC1 (stereo not given) was read as C8 TRAIL sens inactive.
Screening COc1ccc(/C=N/Nc2ccccn2)cc1O returned C8 TRAIL sens inactive and PPC-1+TRAIL kill inactive.
`CC(C)(C)c1ccc(CC(=O)N2CCC2(C)C(=O)O)cc1` (stereo not given) gave C8 TRAIL sens inactive.
For Brc1ccc(-c2noc(-c3ccccn3)n2)o1 the results were C8 TRAIL sens inactive.
For CCOc1ccc2nc(NC(=O)c3ccoc3C)sc2c1 the results were NF-kB neuron act 3.51, FLuc act counter inactive, C8 TRAIL sens inactive, PPC-1+TRAIL kill inactive, APP 5'UTR act 167.7 and FLuc inhib CS 58.3.
`COC(=O)[C@]12CCCCC=C1N(CCc1ccc(OC)c(OC)c1)C(=O)[C@H](CC(=O)N1CCC(c3ccccc3)CC1)C2` gave C8 TRAIL sens inactive.
